According to ChEMBL document CHEMBL3853331, “Preparation, Antiepileptic Activity, and Cardiovascular Safety of Dihydropyrazoles as Brain-Penetrant T-Type Calcium Channel Blockers” (J Med Chem, 2016):
pIC50: −log10 of the molar value. Values after ≈ are worked out from the molar mass of the structure shown.

Experiments:
[1] = Fraction unbound in Wistar rat microsomes; assay type: ADME, Microsome
[2] = Aqueous solubility of the compound at pH 7 by UV-HPLC method; assay type: physicochemical
Summary of the method: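 Compound dispensed from a 10 mM DMSO stock and the solvent evaporated. Residue stirred 24 h at room temperature in buffer: citrate (55 mM) pH 4.0 or phosphate (67 mM) pH 7.0. Mixture filtered by centrifugation. Filtrate concentration measured by HPLC-UV against calibration solutions.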

[3] = Unbound drug level in Wistar rat brain at 100 mg/kg, po measured after 1 hr; assay type: ADME, organism-based; conditions: in vivo
[4] = Plasma concentration in Wistar rat at 10 mg/kg, po measured after 3 hrs; assay type: ADME, organism-based
[5] = Half life in Wistar rat plasma at 0.2 mg/kg, iv; assay type: ADME, organism-based
Summary of the method: (§1)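 Male Wistar rats dosed iv at 0.2 mg/kg or po at 2 mg/kg. In the inhibited arm, the broad CYP inhibitor aminobenzotriazol was given orally 2 h before dosing. Clearance, Vss and half-life derived from plasma concentrations after the iv dose; Cmax and Tmax from the po dose.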

Rattus norvegicus [6] = experiment: Cardiovascular toxicity in spontaneously hypertensive rat assessed as reduction in heart rate at 100 mg/kg, po within 6 hrs post dose; assay type: organism-based; conditions: in vivo
Summary of the method: (§2)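 Conscious, freely moving male spontaneously hypertensive rats with telemetry recording MAP, HR and ECG. Single oral dose (5 ml/kg) given as a suspension in 0.5% w/v methylcellulose in water, in the morning during the sleep phase. Vehicle controls run in parallel, n = 8 per group.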

[7] = molecular target: Voltage-dependent T-type calcium channel subunit alpha-1H (Homo sapiens, UniProt O95180); experiment: Inhibition of recombinant T-type calcium channel Cav3.2 (unknown origin) expressed in HEK293 cells assessed as inhibition of CaCl2-induced calcium influx preincubated for 3 mins prior CaCl2 addition by Fluo-4-AM dye-based FLIPR assay; assay type: cell-based
Sequence of Voltage-dependent T-type calcium channel subunit alpha-1H (O95180 whole entry): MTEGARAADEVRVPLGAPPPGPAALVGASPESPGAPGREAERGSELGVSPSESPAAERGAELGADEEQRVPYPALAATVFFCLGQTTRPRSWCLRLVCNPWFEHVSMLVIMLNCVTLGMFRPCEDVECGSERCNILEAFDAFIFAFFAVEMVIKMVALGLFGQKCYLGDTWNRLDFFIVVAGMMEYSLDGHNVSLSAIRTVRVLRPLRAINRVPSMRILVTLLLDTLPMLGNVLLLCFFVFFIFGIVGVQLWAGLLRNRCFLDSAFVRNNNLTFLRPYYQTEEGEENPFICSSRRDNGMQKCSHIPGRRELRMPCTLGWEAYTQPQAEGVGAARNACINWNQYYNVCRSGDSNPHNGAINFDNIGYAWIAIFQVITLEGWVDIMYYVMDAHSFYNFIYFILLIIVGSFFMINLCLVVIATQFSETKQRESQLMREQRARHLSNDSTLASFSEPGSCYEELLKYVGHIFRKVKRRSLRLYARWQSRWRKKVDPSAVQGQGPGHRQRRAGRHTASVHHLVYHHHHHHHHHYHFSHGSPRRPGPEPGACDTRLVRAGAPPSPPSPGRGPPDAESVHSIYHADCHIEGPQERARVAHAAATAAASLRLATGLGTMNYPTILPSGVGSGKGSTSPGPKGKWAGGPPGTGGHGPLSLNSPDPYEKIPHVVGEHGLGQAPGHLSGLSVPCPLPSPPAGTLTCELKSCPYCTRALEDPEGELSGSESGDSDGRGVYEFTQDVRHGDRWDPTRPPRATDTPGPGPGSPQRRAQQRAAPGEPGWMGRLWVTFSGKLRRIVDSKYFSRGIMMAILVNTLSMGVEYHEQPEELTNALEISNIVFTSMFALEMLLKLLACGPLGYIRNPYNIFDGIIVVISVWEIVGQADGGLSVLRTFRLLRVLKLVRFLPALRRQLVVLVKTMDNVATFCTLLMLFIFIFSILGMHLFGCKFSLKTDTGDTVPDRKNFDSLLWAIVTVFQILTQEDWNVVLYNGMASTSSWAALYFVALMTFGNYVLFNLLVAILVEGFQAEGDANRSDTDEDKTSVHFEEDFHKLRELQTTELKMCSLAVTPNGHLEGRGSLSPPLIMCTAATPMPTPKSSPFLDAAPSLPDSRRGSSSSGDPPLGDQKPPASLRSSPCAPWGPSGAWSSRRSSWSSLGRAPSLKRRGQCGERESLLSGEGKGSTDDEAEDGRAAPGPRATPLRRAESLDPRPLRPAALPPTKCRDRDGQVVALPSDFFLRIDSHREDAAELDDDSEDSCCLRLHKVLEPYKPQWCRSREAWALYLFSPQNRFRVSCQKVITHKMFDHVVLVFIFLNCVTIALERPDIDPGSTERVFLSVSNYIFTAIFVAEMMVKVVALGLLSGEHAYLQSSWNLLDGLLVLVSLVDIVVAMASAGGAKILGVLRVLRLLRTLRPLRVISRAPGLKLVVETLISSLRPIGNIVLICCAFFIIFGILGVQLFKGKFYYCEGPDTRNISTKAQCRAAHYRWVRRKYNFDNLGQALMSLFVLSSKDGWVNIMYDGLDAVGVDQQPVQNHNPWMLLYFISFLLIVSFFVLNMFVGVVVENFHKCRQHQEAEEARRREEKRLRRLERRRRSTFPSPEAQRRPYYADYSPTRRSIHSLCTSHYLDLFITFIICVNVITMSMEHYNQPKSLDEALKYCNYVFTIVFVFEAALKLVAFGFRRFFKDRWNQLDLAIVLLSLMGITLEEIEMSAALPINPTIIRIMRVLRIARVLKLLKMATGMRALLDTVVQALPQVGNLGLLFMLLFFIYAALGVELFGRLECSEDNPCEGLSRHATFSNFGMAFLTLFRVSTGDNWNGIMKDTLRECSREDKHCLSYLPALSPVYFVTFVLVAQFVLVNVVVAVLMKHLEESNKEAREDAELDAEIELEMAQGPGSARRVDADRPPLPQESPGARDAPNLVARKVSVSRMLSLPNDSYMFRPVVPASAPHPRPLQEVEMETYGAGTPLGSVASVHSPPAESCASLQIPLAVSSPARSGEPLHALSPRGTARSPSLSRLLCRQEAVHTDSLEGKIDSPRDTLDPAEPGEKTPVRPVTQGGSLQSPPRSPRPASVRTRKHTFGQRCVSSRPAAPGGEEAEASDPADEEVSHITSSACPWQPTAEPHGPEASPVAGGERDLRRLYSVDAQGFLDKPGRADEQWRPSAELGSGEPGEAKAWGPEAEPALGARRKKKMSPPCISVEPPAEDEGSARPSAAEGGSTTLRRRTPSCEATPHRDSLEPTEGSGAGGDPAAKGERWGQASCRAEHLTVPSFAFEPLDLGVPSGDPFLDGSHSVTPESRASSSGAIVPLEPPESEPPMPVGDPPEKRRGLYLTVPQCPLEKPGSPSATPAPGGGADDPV
Summary of the method: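 HEK293 cells stably expressing Cav3.2, plated overnight at 37°C, loaded 1 h at 37°C with 3 µM Fluo-4-AM in HBSS/Hepes pH 7.4, then washed. Compound in TEAC buffer (100 mM tetraethylammonium chloride, pH 7.2), 3-fold series from 10 µM to 0.05 nM, 3 min before CaCl2 to a final 10 mM. IC50 fitted sigmoidally to the fluorescence AUC against vehicle signal; mean of at least two independent experiments.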

Rattus norvegicus [8] = experiment: Cardiovascular toxicity in spontaneously hypertensive rat assessed as reduction in heart rate at 100 mg/kg, po; assay type: organism-based; conditions: in vivo; summary of the method: as §2
Cytochrome P450 2D6 = Cytochrome P450 2D6 (Homo sapiens, UniProt P10635); experiment: Inhibition of CYP2D6 (unknown origin)
Sequence of Cytochrome P450 2D6 (P10635 whole entry): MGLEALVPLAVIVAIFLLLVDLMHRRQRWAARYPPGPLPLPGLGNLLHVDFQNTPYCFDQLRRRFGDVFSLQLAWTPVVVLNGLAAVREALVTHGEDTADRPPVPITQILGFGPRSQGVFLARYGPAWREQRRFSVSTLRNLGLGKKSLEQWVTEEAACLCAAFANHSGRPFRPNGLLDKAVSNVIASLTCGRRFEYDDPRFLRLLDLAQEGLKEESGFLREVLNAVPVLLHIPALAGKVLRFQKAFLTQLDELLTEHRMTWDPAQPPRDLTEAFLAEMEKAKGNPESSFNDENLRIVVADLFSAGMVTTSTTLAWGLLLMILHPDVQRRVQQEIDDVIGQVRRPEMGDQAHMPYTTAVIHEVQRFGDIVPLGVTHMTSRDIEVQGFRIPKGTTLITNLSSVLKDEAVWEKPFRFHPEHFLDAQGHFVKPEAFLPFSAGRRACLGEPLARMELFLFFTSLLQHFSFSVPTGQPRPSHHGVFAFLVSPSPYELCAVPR

[9] = molecular target: T1, Voltage-dependent T-type calcium channel subunit alpha-1I (Homo sapiens, UniProt Q9P0X4); experiment: Inhibition of T-type calcium channel Cav3.3 (unknown origin) expressed in HEK293 cells assessed as calcium influx by Fluo-4-AM dye-based FLIPR assay; assay type: cell-based
T1 sequence (Q9P0X4 whole entry): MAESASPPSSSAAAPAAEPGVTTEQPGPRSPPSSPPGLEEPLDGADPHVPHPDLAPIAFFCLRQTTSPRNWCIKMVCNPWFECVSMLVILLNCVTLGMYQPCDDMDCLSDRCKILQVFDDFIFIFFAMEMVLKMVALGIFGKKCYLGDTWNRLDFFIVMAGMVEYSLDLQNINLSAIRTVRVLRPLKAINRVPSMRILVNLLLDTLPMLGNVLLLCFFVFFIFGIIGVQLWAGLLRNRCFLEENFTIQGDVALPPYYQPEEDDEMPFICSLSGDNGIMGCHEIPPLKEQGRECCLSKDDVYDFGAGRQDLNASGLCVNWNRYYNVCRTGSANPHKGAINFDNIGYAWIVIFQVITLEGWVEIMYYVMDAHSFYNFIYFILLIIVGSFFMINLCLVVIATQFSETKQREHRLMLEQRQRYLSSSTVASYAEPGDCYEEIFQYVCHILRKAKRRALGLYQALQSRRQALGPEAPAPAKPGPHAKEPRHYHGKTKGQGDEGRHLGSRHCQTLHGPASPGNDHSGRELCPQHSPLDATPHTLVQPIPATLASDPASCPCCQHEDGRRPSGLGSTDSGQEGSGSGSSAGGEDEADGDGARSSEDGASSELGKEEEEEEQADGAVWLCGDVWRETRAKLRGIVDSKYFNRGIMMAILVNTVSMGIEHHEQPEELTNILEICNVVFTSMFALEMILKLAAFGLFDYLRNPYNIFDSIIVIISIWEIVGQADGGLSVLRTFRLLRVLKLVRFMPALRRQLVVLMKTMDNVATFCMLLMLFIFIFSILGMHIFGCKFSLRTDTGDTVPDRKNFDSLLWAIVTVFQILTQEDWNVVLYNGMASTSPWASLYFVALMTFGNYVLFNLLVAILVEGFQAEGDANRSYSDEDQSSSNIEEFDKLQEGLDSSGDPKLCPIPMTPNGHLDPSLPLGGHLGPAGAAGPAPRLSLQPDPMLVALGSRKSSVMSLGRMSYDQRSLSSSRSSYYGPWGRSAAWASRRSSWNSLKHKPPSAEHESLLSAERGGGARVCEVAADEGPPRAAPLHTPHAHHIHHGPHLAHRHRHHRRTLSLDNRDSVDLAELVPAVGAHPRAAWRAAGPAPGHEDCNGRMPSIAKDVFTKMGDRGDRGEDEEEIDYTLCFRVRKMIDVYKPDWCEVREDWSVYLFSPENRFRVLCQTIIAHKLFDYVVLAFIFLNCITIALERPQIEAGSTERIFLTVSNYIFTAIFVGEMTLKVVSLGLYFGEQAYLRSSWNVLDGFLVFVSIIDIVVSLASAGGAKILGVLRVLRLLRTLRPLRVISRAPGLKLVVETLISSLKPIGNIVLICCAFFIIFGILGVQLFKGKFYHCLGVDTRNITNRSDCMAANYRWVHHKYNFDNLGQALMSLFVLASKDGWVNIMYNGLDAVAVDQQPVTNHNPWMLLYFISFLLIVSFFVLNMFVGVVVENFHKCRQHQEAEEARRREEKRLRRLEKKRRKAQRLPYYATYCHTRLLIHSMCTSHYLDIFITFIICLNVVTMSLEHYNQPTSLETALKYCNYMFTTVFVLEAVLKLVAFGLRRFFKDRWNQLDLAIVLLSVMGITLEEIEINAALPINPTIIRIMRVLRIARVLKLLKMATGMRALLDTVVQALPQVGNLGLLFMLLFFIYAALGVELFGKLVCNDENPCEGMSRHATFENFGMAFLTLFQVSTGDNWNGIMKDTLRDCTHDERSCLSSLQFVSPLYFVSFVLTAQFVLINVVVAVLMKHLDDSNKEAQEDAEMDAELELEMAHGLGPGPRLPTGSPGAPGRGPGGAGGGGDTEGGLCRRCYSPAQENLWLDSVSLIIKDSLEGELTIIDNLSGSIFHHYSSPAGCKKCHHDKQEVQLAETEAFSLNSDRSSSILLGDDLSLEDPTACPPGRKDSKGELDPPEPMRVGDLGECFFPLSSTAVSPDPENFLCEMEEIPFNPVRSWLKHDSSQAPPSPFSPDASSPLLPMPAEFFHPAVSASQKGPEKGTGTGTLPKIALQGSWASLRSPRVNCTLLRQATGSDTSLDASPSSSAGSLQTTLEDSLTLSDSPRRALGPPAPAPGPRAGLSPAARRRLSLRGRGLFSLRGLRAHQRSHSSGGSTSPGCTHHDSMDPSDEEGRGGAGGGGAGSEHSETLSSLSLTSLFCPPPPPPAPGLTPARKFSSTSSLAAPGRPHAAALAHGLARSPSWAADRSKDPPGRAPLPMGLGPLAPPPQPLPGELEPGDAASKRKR
Summary of the method: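 HEK293 cells stably expressing the channel, seeded overnight and loaded 1 h at 37°C with 3 µM Fluo-4-AM. Compounds given as a 3-fold dilution series from 10 µM to 0.05 nM and incubated 3 min. For T-type channels, dilutions in TEAC buffer and stimulation with 10 mM final CaCl2. For Cav1.2, dilutions in assay buffer and stimulation with 20 mM final KCl. IC50 from area under the fluorescence trace against vehicle; mean of at least two experiments.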

[10] = Metabolic stability in rat microsomes measured per mg protein; assay type: ADME, Microsome
[11] = Drug uptake in Wistar rat CSF at 10 mg/kg, po measured after 3 hrs; assay type: ADME, organism-based, Cerebrospinal fluid; conditions: read-out: Drug uptake
Summary of the method: (§3)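 Male Wistar rats given oral doses of 10, 30 or 100 mg/kg. Plasma, brain and CSF collected at 1 h, and at 3 h for the 10 mg/kg dose; compound concentrations measured in each.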

[12] = Intrinsic clearance in rat hepatocytes; assay type: ADME, cell-based, Hepatocyte
Rattus norvegicus [13] = experiment: Anticonvulsant activity in WAG/Rij rat model of generalized nonconvulsive absence-like epilepsy assessed as decrease in spontaneous seizures at 100 mg/kg, po administered as single dose at beginning of nocturnal active phase measured over 4 hrs by radiotelometry relative to vehicle control
[14] = molecular target: T1, Voltage-dependent T-type calcium channel subunit alpha-1I; experiment: Inhibition of human T-type calcium channel Cav3.3 expressed in CHO cells assessed as inhibition of calcium tail current at -90 mV holding potential measured after 150 secs by QPatch assay; assay type: cell-based
Summary of the method: (§4)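 CHO cells stably expressing human Cav3.1, Cav3.2 or Cav3.3, automated QPatch recording. 3-ms depolarization to +20 mV from a holding potential of -90 or -60 mV. Ca2+ tail current measured at -60 mV. Cs-glutamate internal and TEA-Cl external solution with 5 mM Ca2+. Effect read 150 s after application.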

[15] = molecular target: T1, Voltage-dependent T-type calcium channel subunit alpha-1I; experiment: Inhibition of human T-type calcium channel Cav3.3 expressed in CHO cells assessed as inhibition of calcium tail current at -60 mV holding potential measured after 150 secs by QPatch assay; assay type: cell-based; summary of the method: as §4
[16] = Cmax in Wistar rat plasma at 2 mg/kg, po administered 2 hrs after aminobenzotriazol-treatment; assay type: ADME, organism-based; parameters: dose 2 mg/kg, route oral; summary of the method: as §1
Rattus norvegicus [17] = experiment: Cardiotoxicity in rat assessed as QT prolongation at 100 mg/kg by electrophysiology method; assay type: toxicity, organism-based; conditions: in vivo; summary of the method: as §2
[18] = Oral bioavailability in Wistar rat plasma at 2 mg/kg; assay type: ADME, organism-based
[19] = Fraction unbound in human plasma; assay type: ADME, cell-free
Rattus norvegicus [20] = organism: Rattus norvegicus; experiment: Inhibition of Wistar rat brain neuronal sodium channel assessed as reduction in peak inward current at 10 uM measured during first peak
Summary of the method: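 Cortical neurons from E18 Wistar rat embryos, cultured 9-15 days, recorded by manual patch clamp from a holding potential of -80 mV. K+ currents: one 50-ms step to 0 mV, fast as peak outward and slow as end-of-pulse current. Na+ currents: train of fifteen 10-ms steps to 0 mV, peak inward current read at the first and last pulses. Effects read at least 180 s after application.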

MDR1 [21] = experiment: Apparent permeability across basolateral to apical side in MDCK cells expressing MDR1 (unknown origin) at 1 uM; assay type: ADME, cell-based, Canis lupus familiaris; conditions: dog
Summary of the method: (§5)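 MDR1-transfected MDCK cell monolayers. Compound tested at 1 µM. Apparent permeability measured in both directions, apical to basolateral and basolateral to apical. Efflux ratio taken from the two directional permeabilities.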

[22] = Cmax in Wistar rat plasma at 2 mg/kg, po; assay type: ADME, organism-based; parameters: dose 2 mg/kg, route oral; summary of the method: as §1
[23] = Drug uptake in Wistar rat brain at 10 mg/kg, po measured after 3 hrs; assay type: ADME, organism-based; conditions: read-out: Drug uptake; summary of the method: as §3
[24] = Drug uptake in Wistar rat assessed as unbound drug level measured after 1 hr; assay type: ADME; conditions: in vivo
[25] = Tmax in Wistar rat plasma at 2 mg/kg, po; assay type: ADME, organism-based
[26] = Drug uptake in Wistar rat brain at 30 mg/kg, po measured after 1 hr; assay type: ADME, organism-based; conditions: read-out: Drug uptake; summary of the method: as §3
Rattus norvegicus [27] = experiment: Cardiovascular toxicity in spontaneously hypertensive rat assessed as decrease in mean […] pressure at 100 mg/kg, po by telemetry method; assay type: organism-based; conditions: in vivo; summary of the method: as §2
[28] = Plasma concentration in Wistar rat at 30 mg/kg, po measured after 1 hr; assay type: ADME, organism-based
[29] = Clearance in Wistar rat plasma at 0.2 mg/kg, iv administered 2 hrs after aminobenzotriazol-treatment; assay type: ADME, organism-based; summary of the method: as §1
MDR1 [30] = experiment: Apparent permeability across apical to basolateral side in MDCK cells expressing MDR1 (unknown origin) at 1 uM; assay type: ADME, cell-based, Canis lupus familiaris; conditions: dog; summary of the method: as §5
[31] = Drug uptake in Wistar rat CSF at 100 mg/kg, po measured after 1 hr; assay type: ADME, organism-based, Cerebrospinal fluid; conditions: read-out: Drug uptake; summary of the method: as §3

## O=C(Nc1ccc(F)cc1)N1N=C(c2ccncc2)CC1c1ccc(F)cc1 (configuration not stated)
[1]
  fraction unbound: 0.5
[2]
  solubility: 2 µg/mL (≈ 5.29 µM)
[3]
  Drug uptake(free): 128 nM
[4]
  concentration at 3 h: 290 nM
[5]
  half-life: 7.1 h
Rattus norvegicus [6]
  Activity: Non-Toxic
[7]
  pIC50: 7.48
Rattus norvegicus [8]
  Activity: Toxic
Cytochrome P450 2D6
  pIC50: 4.36
[9]
  pIC50: 6.47
[10]
  microsomal CLint: 104 µL/min/mg
[11]
  concentration at 3 h: 29 nM
[12]
  CLH: 5.7 µL/min
Rattus norvegicus [13]
  inhibition in vivo at 100 mg/kg: > 99%
[14]
  pIC50: 5.15
[15]
  pIC50: 5.70
[16]
  Cmax: 150 nM
Rattus norvegicus [17]
  Activity: Non-Toxic
[18]
  bioavailability: 4%
[19]
  fraction unbound: 0.02
Rattus norvegicus [20]
  inhibition: 15%
MDR1 [21]
  Papp B→A at 1 µM: 44 ×10⁻⁶ cm/s
[22]
  Cmax: 27 nM
[23]
  concentration at 3 h: 1150 nM
[24]
  Drug uptake(free): 37 nM
[25]
  Tmax: 0.25 h
[26]
  concentration at 1 h: 2570 nM
Rattus norvegicus [27]
  Activity: 12 mmHg
[28]
  concentration at 1 h: 630 nM
[29]
  clearance: 1.6 mL/min/kg
MDR1 [30]
  Papp A→B at 1 µM: 45 ×10⁻⁶ cm/s
[31]
  concentration at 1 h: 61 nM
